Experiments:
Antioxidant = conditions: read-out: IC50 antioxidant activity; DPPH, absorbance at 517 nm
Procedure, shortened: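 Test compound stocks at 22 mg/mL, diluted to working concentrations. DPPH radical was prepared at 4 mg per 100 mL pure methanol. Sample dilution and DPPH solution were mixed 1:2 by volume and left undisturbed overnight. Ascorbic acid in water served as the reference and was treated the same way. Absorbance was read at 517 nm, in triplicate.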

α-amylase = molecular target: T1, α-amylase (Homo sapiens, UniProt P04746); test: In vitro antidiabetic; format: biochemical
T1 sequence (P04746 16-511): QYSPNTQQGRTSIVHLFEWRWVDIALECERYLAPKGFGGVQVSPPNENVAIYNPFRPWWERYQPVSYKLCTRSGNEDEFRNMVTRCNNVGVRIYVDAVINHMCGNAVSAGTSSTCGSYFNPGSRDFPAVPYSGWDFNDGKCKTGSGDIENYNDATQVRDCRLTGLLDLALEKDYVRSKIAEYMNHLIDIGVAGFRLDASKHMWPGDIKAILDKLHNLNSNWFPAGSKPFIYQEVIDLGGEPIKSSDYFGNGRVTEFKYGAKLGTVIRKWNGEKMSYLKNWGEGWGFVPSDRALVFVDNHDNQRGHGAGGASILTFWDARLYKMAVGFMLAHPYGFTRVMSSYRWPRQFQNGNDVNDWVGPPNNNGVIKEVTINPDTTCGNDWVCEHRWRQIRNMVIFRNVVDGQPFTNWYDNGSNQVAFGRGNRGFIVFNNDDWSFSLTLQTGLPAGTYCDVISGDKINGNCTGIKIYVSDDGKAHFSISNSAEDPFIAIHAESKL

Row | Compound | IC50 (Antioxidant) [µM] | IC50 (α-amylase) [µM] | inhibition against diabetes (in words) (α-amylase; conclusion, qualitative grade)
1 | C=CCOC(=O)c1ccccc1C(=O)OCC [HR3, 1-allyl 2-ethyl phthalate] | 15.1 |  | 
2 | CC(C)CCCCCOC(=O)c1ccccc1C(=O)OCCCCCC(C)C [HR5, bis (6-methylheptyl) phthalate] | 15.6 | 11.7 | excellent inhibition

— paper PMC10500580 (ACS Omega, 2023)
